# Measured values published in the M2OR odorant receptor database.
# Target: T1, OR8D1 (Homo sapiens) (UniProt Q8WZ84)
# T1 sequence (whole entry): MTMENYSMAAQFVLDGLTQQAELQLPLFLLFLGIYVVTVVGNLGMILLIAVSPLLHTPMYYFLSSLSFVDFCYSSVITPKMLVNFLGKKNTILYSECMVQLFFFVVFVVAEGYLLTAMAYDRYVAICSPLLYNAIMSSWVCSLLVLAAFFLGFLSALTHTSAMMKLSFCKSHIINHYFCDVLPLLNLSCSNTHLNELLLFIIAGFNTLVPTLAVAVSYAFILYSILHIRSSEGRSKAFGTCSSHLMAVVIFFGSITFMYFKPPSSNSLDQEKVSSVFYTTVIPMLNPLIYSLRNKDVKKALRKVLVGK
# Conditions: stereoisomer not certain
# In short: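 Transient luciferase assays in mammalian cell lines were common, though methods varied by source. The values come from published papers and their supplementary material, with extra details from the original authors when needed. Responsive refers to a measured signal the original authors judged statistically different from baseline, and non-responsive (inactive) to the remainder.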
# 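Note: active if original authors judged signal statistically different from baseline.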
row,SMILES,odorant receptor agonist call
1,CCCC=CC=O,inactive
2,COc1ccc(C)cc1O,inactive
3,CC(=O)c1ccc(C)cc1,inactive
4,CCc1cccc(O)c1,inactive
5,C=CCSC,inactive
6,CCCSSSC,inactive
7,O=C(O)CCc1ccccc1,inactive
8,C=Cc1ccc(O)cc1,inactive
9,CC(=O)C(C)O (configuration not stated),inactive
10,CCC=CCCOC(C)=O,inactive
11,CCC(S)C(C)=O (configuration not stated),inactive
12,COc1ccc2ccc(=O)oc2c1,inactive
13,C=C1CCC2CC1C2(C)C (configuration not stated),inactive
14,CSCCC=O,inactive
15,CCCC(O)CC(=O)OCC (configuration not stated),inactive
16,CC(C)c1ccc(C=O)cc1,inactive
17,CCCc1ccc(O)c(OC)c1,inactive
18,Cc1c[nH]c2ccccc12,inactive
19,CCCCCCC=CC=O,inactive

row,SMILES,odorant receptor agonist call
1,CC(=O)OCC=Cc1ccccc1,inactive
2,CCCCCC=CC=O,inactive
3,CC(=O)OCCC(C)C,inactive
4,CCCC(S)CCO (configuration not stated),inactive
5,CCOC(=O)C(C)CC (configuration not stated),inactive
6,CCCCC=CC=O,inactive
7,CC(C)CCO,inactive
8,CCCCCc1ccccn1,inactive
9,CCCC(=O)C(C)CC (configuration not stated),inactive
10,CC(C)=CC1CC(C)CCO1 (configuration not stated),inactive
11,C=CC(=C)CCC=C(C)C,inactive
12,CSSSC,inactive
13,CCOC(=O)CCSC,inactive
14,C=CC(O)CCCCC (configuration not stated),inactive
15,CC=CC(=O)C(C)CC (configuration not stated),inactive
16,CCC=CCCC=CCO,inactive
17,CC(C)CC=O,inactive
18,CCCCC(=O)O,inactive
